Reference: ChEMBL document CHEMBL1134548, “Disabling erbB receptors with rationally designed exocyclic mimetics of antibodies: structure-function analysis” (J Med Chem, 2001)
pKd: −log10 of the molar value. Positions of bridges follow the written chain, without caps; N, C: chain ends. Residues, ends and D or L forms follow the SMILES beside them.

Key:
[1] = Inhibition of T6-17 cell proliferation; assay type: functional, Mus musculus; parameters: concentration or dose not given beside the values
Summary of the method: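 T6-17 cells (NIH3T3 engineered to overexpress human HER2) seeded overnight at 1000/well in DMEM with 10% FBS, then cultured 48 h in fresh medium with peptide at 1 µg/mL. MTT (5 mg/mL in PBS) added, 2 h at 37 °C. SDS/DMF extraction buffer (pH 4.7) added, overnight at 37 °C, then OD 600 nm read. Each value is the mean of at least four samples.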

[2] = Solubility in the PBS buffer at 1 mg/mL; Limited solubility; assay type: physicochemical
[3] = target: T1, Receptor tyrosine-protein kinase erbB-2 (Homo sapiens, UniProt P04626); assay: Kinetic constant for peptide inhibitor binding to HER2 receptor
T1 sequence (P04626 whole entry, the tested form may be a part): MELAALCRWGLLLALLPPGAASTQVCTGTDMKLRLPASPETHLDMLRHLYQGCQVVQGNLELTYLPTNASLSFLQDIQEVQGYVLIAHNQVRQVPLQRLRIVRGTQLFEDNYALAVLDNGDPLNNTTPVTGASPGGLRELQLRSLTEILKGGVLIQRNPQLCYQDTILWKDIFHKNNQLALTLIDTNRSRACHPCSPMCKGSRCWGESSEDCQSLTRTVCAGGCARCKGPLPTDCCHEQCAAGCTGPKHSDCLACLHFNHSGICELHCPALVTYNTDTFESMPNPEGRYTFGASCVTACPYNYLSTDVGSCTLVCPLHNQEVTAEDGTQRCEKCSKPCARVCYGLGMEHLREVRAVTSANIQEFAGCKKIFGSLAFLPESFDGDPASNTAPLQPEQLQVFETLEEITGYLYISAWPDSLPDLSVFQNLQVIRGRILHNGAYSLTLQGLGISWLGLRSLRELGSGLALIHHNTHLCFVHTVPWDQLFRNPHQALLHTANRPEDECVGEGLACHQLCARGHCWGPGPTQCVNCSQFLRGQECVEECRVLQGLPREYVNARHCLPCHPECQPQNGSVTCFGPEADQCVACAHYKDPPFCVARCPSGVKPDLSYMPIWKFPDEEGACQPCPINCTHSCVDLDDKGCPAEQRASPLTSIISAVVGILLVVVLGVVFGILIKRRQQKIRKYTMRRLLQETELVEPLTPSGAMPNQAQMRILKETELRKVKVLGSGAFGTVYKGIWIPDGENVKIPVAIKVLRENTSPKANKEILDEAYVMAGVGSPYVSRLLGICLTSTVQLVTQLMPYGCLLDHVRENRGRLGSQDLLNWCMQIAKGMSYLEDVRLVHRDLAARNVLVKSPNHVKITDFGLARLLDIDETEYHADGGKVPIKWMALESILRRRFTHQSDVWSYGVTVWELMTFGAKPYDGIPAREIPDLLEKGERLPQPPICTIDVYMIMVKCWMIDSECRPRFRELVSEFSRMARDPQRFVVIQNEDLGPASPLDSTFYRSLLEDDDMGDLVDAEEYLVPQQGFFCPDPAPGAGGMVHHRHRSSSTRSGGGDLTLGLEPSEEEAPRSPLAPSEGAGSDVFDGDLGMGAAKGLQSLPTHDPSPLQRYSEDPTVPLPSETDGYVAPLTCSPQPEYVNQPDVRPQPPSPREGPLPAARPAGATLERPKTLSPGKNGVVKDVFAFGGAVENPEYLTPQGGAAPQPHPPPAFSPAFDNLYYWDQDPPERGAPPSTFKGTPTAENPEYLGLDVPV
Summary of the method: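 Surface plasmon resonance at 25 °C. HER2 ectodomain–human IgG Fc fusion was amine-coupled (EDC/NHS, 40 ng/mL in 10 mM NaOAc pH 5.0) to 3500 RU, with a blank reference surface. Peptides were flowed at variable concentrations at 20 µL/min, with 240 s association and 300 s dissociation. Signals were reference- and buffer-subtracted, and kon, koff and KD (koff/kon) were fitted to a pseudo-first-order model.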

[4] = target: T1, Receptor tyrosine-protein kinase erbB-2; assay: Dissociation constant for peptide inhibitor binding to HER2 receptor
Summary of the method: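 Surface plasmon resonance at 25 °C. Recombinant HER2 ectodomain–human IgG Fc fusion was amine-coupled to the sensor chip to 3500 RU. A blank reference surface was subtracted. Peptides were injected at variable concentrations at 20 µL/min, with 240 s association and 300 s dissociation. Signals were buffer-subtracted and fitted to a pseudo-first-order model, and KD was taken as koff/kon.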

[5] = Solubility in the PBS buffer at 1 mg/mL; Good solubility; assay type: physicochemical

| SMILES | S [2] | k off [3] [s⁻¹] | k on [3] [M⁻¹ s⁻¹] | S [5] | Inhibition [1] [%] | pKd [4] |
| --- | --- | --- | --- | --- | --- | --- |
| CSCC[C@H](NC(=O)[C@H](Cc1ccc(O)cc1)NC(=O)[C@@H]1CSSC[C@H](NC(=O)[C@@H](N)Cc2ccccc2)C(=O)N[C@@H](CC(=O)O)C(=O)NCC(=O)N[C@@H](Cc2ccccc2)C(=O)N[C@@H](Cc2ccc(O)cc2)C(=O)N[C@@H](C)C(=O)N1)C(=O)N[C@@H](CC(=O)O)C(=O)N[C@H](C(=O)O)C(C)C (stereo in doubt; 2) [listing 1 of 2 here] | Insoluble |  |  |  | 22.3 |  |
| CSCC[C@H](NC(=O)[C@H](Cc1ccc(O)cc1)NC(=O)[C@@H]1CSSC[C@H](NC(=O)[C@@H](N)Cc2ccccc2)C(=O)N[C@@H](CC(=O)O)C(=O)NCC(=O)N[C@@H](Cc2ccccc2)C(=O)N[C@@H](Cc2ccc(O)cc2)C(=O)N[C@@H](C)C(=O)N1)C(=O)N[C@@H](CC(=O)O)C(=O)N[C@H](C(=O)O)C(C)C (stereo in doubt; 9) [listing 1 of 2 here] |  | 0.00106 | 298 |  |  |  |
| CSCC[C@H](NC(=O)[C@H](Cc1ccc(O)cc1)NC(=O)[C@@H]1CSSC[C@H](NC(=O)[C@@H](N)Cc2ccccc2)C(=O)N[C@@H](CC(=O)O)C(=O)NCC(=O)N[C@@H](Cc2ccccc2)C(=O)N[C@@H](Cc2ccc(O)cc2)C(=O)N[C@@H](C)C(=O)N1)C(=O)N[C@@H](CC(=O)O)C(=O)N[C@H](C(=O)O)C(C)C (stereo in doubt; 9) [listing 2 of 2 here] |  |  |  |  |  | 5.45 |
| CSCC[C@H](NC(=O)[C@H](Cc1ccc(O)cc1)NC(=O)[C@@H]1CSSC[C@H](NC(=O)[C@@H](N)Cc2ccccc2)C(=O)N[C@@H](CC(=O)O)C(=O)NCC(=O)N[C@@H](Cc2ccccc2)C(=O)N[C@@H](Cc2ccc(O)cc2)C(=O)N[C@@H](C)C(=O)N1)C(=O)N[C@@H](CC(=O)O)C(=O)N[C@H](C(=O)O)C(C)C (stereo in doubt; 2) [listing 2 of 2 here] |  | 0.000643 | 990 |  |  |  |
| CSCC[C@H](NC(=O)[C@@H](Cc1ccc(O)cc1)NC(=O)[C@@H]1CSSC[C@H](NC(=O)[C@H](N)Cc2ccccc2)C(=O)N[C@@H](CC(=O)O)C(=O)NCC(=O)N[C@@H](Cc2ccccc2)C(=O)N[C@@H](Cc2ccc(O)cc2)C(=O)N[C@@H](C)C(=O)N1)C(=O)N[C@@H](CC(=O)O)C(=O)N[C@H](C(N)=O)C(C)C |  | 0.000603 | 1720 | Soluble |  |  |

Now from value to compound, other results behind:

| S [2] | k off [3] [s⁻¹] | k on [3] [M⁻¹ s⁻¹] | S [5] | SMILES | Inhibition [1] [%] | pKd [4] |
| --- | --- | --- | --- | --- | --- | --- |
| Insoluble | 0.000453 | 1410 |  | CSCC[C@H](NC(=O)[C@H](Cc1ccc(O)cc1)NC(=O)[C@@H]1CSSC[C@H](NC(=O)[C@@H](N)Cc2ccccc2)C(=O)N[C@@H](CC(=O)O)C(=O)NCC(=O)N[C@@H](Cc2ccccc2)C(=O)N[C@@H](Cc2ccc(O)cc2)C(=O)N[C@@H](C)C(=O)N1)C(=O)N[C@@H](CC(=O)O)C(=O)N[C@H](C(N)=O)C(C)C | 35.5 |  |
| Insoluble | 0.000294 | 1960 |  | CSCC[C@H](NC(=O)[C@H](Cc1ccc(O)cc1)NC(=O)[C@@H]1CSSC[C@H](NC(=O)[C@@H](N)Cc2ccc(O)cc2)C(=O)N[C@@H](CC(=O)O)C(=O)NCC(=O)N[C@@H](Cc2ccccc2)C(=O)N[C@@H](Cc2ccc(O)cc2)C(=O)N[C@@H](C)C(=O)N1)C(=O)N[C@@H](CC(=O)O)C(=O)N[C@H](C(N)=O)C(C)C | 59.6 |  |
| Insoluble | 0.000512 | 617 |  | CSCC[C@H](NC(=O)[C@H](Cc1ccc(O)cc1)NC(=O)[C@@H]1CSSC[C@H](NC(=O)[C@@H](N)Cc2ccccc2)C(=O)N[C@@H](CC(=O)O)C(=O)NCC(=O)N[C@@H](Cc2ccccc2)C(=O)N[C@@H](Cc2ccc(O)cc2)C(=O)N[C@@H](C)C(=O)N1)C(=O)N[C@@H](CC(=O)O)C(=O)N[C@H](C(=O)N[C@@H](CCCCN)C(N)=O)C(C)C (H-FCDGFYACYMDVK-NH2; disulfide 2-8) |  |  |
|  | 0.00125 | 219 | Soluble | CC(C)[C@H](NC(=O)[C@H](CC(=O)O)NC(=O)[C@H](CCCCN)NC(=O)[C@H](Cc1ccc(O)cc1)NC(=O)[C@@H]1CSSC[C@H](NC(=O)[C@@H](N)Cc2ccccc2)C(=O)N[C@@H](CC(=O)O)C(=O)NCC(=O)N[C@@H](Cc2ccccc2)C(=O)N[C@@H](Cc2ccc(O)cc2)C(=O)N[C@@H](C)C(=O)N1)C(=O)O (H-FCDGFYACYKDV-OH; disulfide 2-8) | 8.4 |  |
|  | 0.000701 | 922 | Soluble | CSCC[C@H](NC(=O)[C@H](Cc1ccc(O)cc1)NC(=O)[C@@H]1CSSC[C@H](NC(=O)[C@@H](N)Cc2ccccc2)C(=O)NCC(=O)N[C@@H](CC(=O)O)C(=O)NCC(=O)N[C@@H](Cc2ccccc2)C(=O)N[C@@H](Cc2ccc(O)cc2)C(=O)N[C@@H](C)C(=O)N1)C(=O)N[C@@H](CC(=O)O)C(=O)N[C@H](C(=O)O)C(C)C (H-FCGDGFYACYMDV-OH; disulfide 2-9) | 18.4 |  |
|  | 0.000808 | 1110 | Soluble | CSCC[C@H](NC(=O)[C@H](Cc1ccc(O)cc1)NC(=O)[C@@H]1CSSC[C@H](NC(=O)[C@H](Cc2ccccc2)NC(=O)CN)C(=O)N[C@@H](CC(=O)O)C(=O)NCC(=O)N[C@@H](Cc2ccccc2)C(=O)N[C@@H](Cc2ccc(O)cc2)C(=O)N[C@@H](C)C(=O)N1)C(=O)N[C@@H](CC(=O)O)C(=O)N[C@H](C(=O)O)C(C)C (H-GFCDGFYACYMDV-OH; disulfide 3-9) |  |  |
